Results: paper PMC7037572 (Journal of Advanced Research, 2020)

Assays:
Type in all cases: cell-based
Settings in all cases: pre-treated 1 h, MSU 500 μg/ml 12 h
MSU-treated THP-1 cells [1] = assay: IL-1β in culture supernatants of MSU-treated THP-1 cells
Summary of the method: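 PMA-differentiated THP-1 cells (ATCC) were pre-treated 1 h with the test compound or a reference P2Y14R antagonist, then stimulated with MSU (500 μg/ml) for 12 h. IL-1β in collected culture supernatants was measured by ELISA kit. n = 4 per group; mean ± SD; one-way ANOVA with Tukey test, p < 0.05.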

NLRP3 inflammasome = assay: Western blot of NLRP3, ASC and Caspase-1 p20 in MSU-treated THP-1 cells
Summary of the method: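 THP-1 cells (PMA-differentiated, pre-treated 1 h, MSU 500 μg/ml 12 h) were lysed in RIPA buffer. Lysates were resolved by 8–12% SDS-PAGE and transferred to PVDF. After blocking, membranes took primary antibodies overnight at 4 °C, three TBST washes and HRP secondary antibodies for 2 h, with ECL detection. n = 4 per group; mean ± SD; one-way ANOVA/Tukey.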

MSU-treated THP-1 cells [2] = assay: cAMP levels in MSU-treated THP-1 cells

`O=C(O)c1cc(-c2ccc(C3CCNCC3)cc2)c2ccc(-c3ccc(C(F)(F)F)cc3)cc2c1` [PPTN] was tested, and the “effect on IL-1β release into the supernatant” value (MSU-treated THP-1 cells [1]) was “apparently inhibited the release of IL-1β”, the “effect on MSU-increased protein expressions of NLRP3, ASC and Caspase-1 p20” value (NLRP3 inflammasome) was “reversed” and the “effect on MSU-induced decrease of cAMP concentrations” value (MSU-treated THP-1 cells [2]) was “reversed”.
